Experimental data pooled from the literature.
Sample: plasma

Compound	test system	setting	AUC(0-t)
COc1cc(-c2cc(C(C)=O)n3ccccc23)c(OC)cc1Cn1ccnc1	male Sprague-Dawley rat	oral, 5 mg/kg	2150 ng·h/mL
CCN(CC)Cc1ccc2cc(COC(=O)Nc3ccc(C(=O)NO)cc3)ccc2c1	male Sprague-Dawley rat	oral, 10 mg/kg	8490 ng·h/mL
C[C@H]1[C@@H](O)O[C@@H]2O[C@@]3(C)CC[C@H]4[C@H](C)CC[C@@H]1[C@@]24OO3	male Sprague-Dawley rat	oral, 10 mg/kg	234 ng·h/mL
CC[C@@H]([C@H](C)O)n1ncn(-c2ccc(N3CCN(c4ccc(OC[C@@H]5CO[C@@](Cn6cncn6)(c6ccc(F)cc6F)C5)cc4)CC3)cc2)c1=O	Sprague-Dawley rat	oral, 40 mg/kg	6550 ng·h/mL
C[C@@]12C[C@@]3(O)O[C@@H](O1)[C@]1(COC(=O)c4ccccc4)[C@H]3C[C@@]12O[C@@H]1O[C@H](CO)[C@@H](O)[C@H](O)[C@H]1O	male Sprague-Dawley rat	oral, 80 mg/kg	3.74 ng·h/mL
COc1nc(-c2cccc(-c3ccccc3)c2C)ccc1CNCCNC(=O)CCCCCCCCCCC(=O)N1CCN(CCNC(=O)c2cc3c(=O)n4cccc(C)c4nc3n(CCc3cccs3)c2=N)CC1	male Sprague-Dawley rat	oral, 40 mg/kg	257 ng·h/mL
CC(=O)O[C@@H]1CC[C@@]2(C)[C@@H](CC[C@]3(C)[C@@H]2C(=O)C=C2[C@@H]4[C@@H](C)[C@H](C)CC[C@]4(C)CC[C@]23C)[C@@]1(C)C(=O)O	female Wistar rat	oral, 1 mg/kg, single dose	40900 ng·h/mL
Cc1ccc2c(c1)C(=O)[C@]1(O)CCN(c3ccc4nc(C)ccc4c3)C1=N2.Cl	male rat	subcutaneous, 40 mg/kg, multiple doses, once daily	20.4 µM·h
O=C1CCC(N2Cc3cc(C4CCN(Cc5ccccc5)CC4)ccc3C2=O)C(=O)N1 (centres unmarked)	male Sprague-Dawley rat	oral, 3 mg/kg	336 ng·h/mL
COc1ccc(N(Cc2csc(-c3ccccc3)n2)C(=O)CCCCCC(=O)NO)cc1	female Sprague-Dawley rat	intravenous, 5 mg/kg	29.9 ng·h/mL
CNC(=O)c1cc(Oc2ccc(NC(=O)Nc3ccc(Cl)c(C(F)(F)F)c3)cc2)ccn1	male Sprague-Dawley rat	oral, 100 mg/kg, single dose	17700 ng·h/mL
C[C@H]1Oc2cc(cnc2N)-c2c(nn(C)c2C#N)CN(C)C(=O)c2ccc(F)cc21	male Sprague-Dawley rat	oral, 10 mg/kg	3160 ng·h/mL
CONC(=O)c1cccc2c1cc(C)n2-c1nc2c(c(NCc3ccccc3)n1)CCCN2	male Sprague-Dawley rat	intravenous, 1 mg/kg, single dose	20.1 ng·h/mL
CCCCC(=O)Nc1ccc(-c2ccc3ncn(CCC)c(=O)c3c2)cn1	male rat	intravenous, 2.5 mg/kg	2560 ng·h/mL
C=CC(=O)N1CCC[C@@H](n2nc(-c3ccc(Oc4ccccc4)cc3)c3c(N)ncnc32)C1	rat	oral, 40 mg/kg	304 ng·h/mL
Cn1c(=O)c2[nH]cnc2n(C)c1=O	male Sprague-Dawley rat	intravenous, 22.5 mg/kg	53800 ng·h/mL
Nc1ccn([C@@H]2O[C@H](CO)[C@@H](O)C2(F)F)c(=O)n1	male Sprague-Dawley rat	intravenous, 5 mg/kg	160000 ng·h/mL
